The source made the active and inactive calls.
Assays:
[1] = biological target: T1, Delta-type opioid receptor (Rattus norvegicus, UniProt P33533); assay: Displacement of [3H]diprenorphine from rat delta-opioid receptor expressed in C6 cell membrane for 1 hr by liquid scintillation counting analysis; assay type: cell membranes
Mu-type opioid receptor [2] = biological target: T2, Mu-type opioid receptor (Rattus norvegicus, UniProt P33535); assay: Agonist activity at rat mu-opioid receptor expressed in C6 cell membrane assessed as [35S]GTPgammaS binding for 1 hr by liquid scintillation counting analysis; assay type: functional, cell membranes
T2 sequence (P33535 whole entry): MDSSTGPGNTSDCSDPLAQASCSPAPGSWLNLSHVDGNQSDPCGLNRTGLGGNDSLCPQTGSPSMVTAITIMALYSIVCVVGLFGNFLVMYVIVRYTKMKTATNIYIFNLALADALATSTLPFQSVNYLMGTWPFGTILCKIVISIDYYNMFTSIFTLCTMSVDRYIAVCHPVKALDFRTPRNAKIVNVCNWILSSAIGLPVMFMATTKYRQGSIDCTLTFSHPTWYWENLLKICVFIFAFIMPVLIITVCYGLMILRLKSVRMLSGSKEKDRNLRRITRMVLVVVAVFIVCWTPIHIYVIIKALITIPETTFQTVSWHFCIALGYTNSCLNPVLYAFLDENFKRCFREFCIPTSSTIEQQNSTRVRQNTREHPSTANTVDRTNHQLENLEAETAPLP

[3] = biological target: T1, Delta-type opioid receptor; assay: Agonist activity at rat delta-opioid receptor expressed in C6 cell membrane assessed as [35S]GTPgammaS binding for 1 hr by liquid scintillation counting analysis; assay type: functional, cell membranes
[4] = biological target: T3, Kappa-type opioid receptor (Homo sapiens, UniProt P41145); assay: Displacement of [3H]diprenorphine from human kappa-opioid receptor expressed in CHO cell membrane for 1 hr by liquid scintillation counting analysis; assay type: cell membranes
T3 sequence (P41145 whole entry): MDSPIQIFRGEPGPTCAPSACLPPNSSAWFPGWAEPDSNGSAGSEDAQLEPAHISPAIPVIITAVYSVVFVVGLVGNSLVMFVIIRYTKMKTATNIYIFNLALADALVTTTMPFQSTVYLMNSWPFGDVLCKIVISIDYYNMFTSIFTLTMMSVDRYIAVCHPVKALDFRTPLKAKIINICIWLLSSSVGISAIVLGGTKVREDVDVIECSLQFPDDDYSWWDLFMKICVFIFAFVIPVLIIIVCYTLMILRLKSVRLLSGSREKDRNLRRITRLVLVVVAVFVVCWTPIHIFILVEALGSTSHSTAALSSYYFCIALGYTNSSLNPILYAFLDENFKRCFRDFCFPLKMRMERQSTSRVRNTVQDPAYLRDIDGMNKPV
Procedure, shortened: (§1)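 Competition for 0.2 nM [3H]diprenorphine in membranes (20 µg protein) from C6 cells with rat MOR or DOR, or CHO cells with human KOR. 50 mM Tris-HCl pH 7.4, 1 h at room temperature, then GF/C filtration, five buffer washes, scintillation counting. Nonspecific binding set with 10 µM naloxone. Ki from logistic fit. Mean ± S.E.M., ≥3 assays in duplicate. DOR/MOR ratio taken from the Ki values.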

[5] = biological target: T3, Kappa-type opioid receptor; assay: Agonist activity at human kappa-opioid receptor expressed in CHO cell membrane assessed as [35S]GTPgammaS binding for 1 hr by liquid scintillation counting analysis relative to 10 uM U69593; assay type: functional, cell membranes
[6] = biological target: T3, Kappa-type opioid receptor; assay: Agonist activity at human kappa-opioid receptor expressed in CHO cell membrane assessed as [35S]GTPgammaS binding for 1 hr by liquid scintillation counting analysis; assay type: functional, cell membranes
Rattus norvegicus = organism: Rattus norvegicus; assay: Selectivity ratio, ratio of Ki for rat delta-opioid receptor to Ki for rat mu-opioid receptor; procedure, shortened: as §1
[7] = biological target: Delta-type opioid receptor (Rattus norvegicus) (UniProt P33533); assay: Agonist activity at rat delta-opioid receptor expressed in C6 cell membrane assessed as [35S]GTPgammaS binding for 1 hr by liquid scintillation counting analysis relative to 10 uM DPDPE; assay type: functional, cell membranes
Chain of Delta-type opioid receptor (Rattus norvegicus) (P33533 whole entry): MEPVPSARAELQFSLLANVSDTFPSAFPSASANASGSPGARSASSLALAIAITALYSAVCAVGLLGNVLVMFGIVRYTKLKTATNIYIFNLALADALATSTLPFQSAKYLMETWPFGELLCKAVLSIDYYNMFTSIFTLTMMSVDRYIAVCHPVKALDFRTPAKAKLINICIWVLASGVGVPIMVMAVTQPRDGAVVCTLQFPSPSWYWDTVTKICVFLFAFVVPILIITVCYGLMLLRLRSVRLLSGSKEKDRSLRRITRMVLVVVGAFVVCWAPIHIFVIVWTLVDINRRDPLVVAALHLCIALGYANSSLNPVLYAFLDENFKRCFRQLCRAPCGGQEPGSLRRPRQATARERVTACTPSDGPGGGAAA

[8] = biological target: Mu-type opioid receptor (Rattus norvegicus) (UniProt P33535); assay: Agonist activity at rat mu-opioid receptor expressed in C6 cell membrane assessed as [35S]GTPgammaS binding for 1 hr by liquid scintillation counting analysis relative to 10 uM DAMGO; assay type: functional, cell membranes
Chain of Mu-type opioid receptor (Rattus norvegicus) (P33535 whole entry): as the sequence (P33535 whole entry) above

Mus musculus [9] = assay: Antinociceptive activity in C57BL/6 mouse assessed as tail withdrawal latency time at 10 mg/kg, ip measured after 30 mins by warm water tail withdrawal assay; assay type: functional
Mu-type opioid receptor [10] = biological target: T2, Mu-type opioid receptor; assay: Displacement of [3H]diprenorphine from rat mu-opioid receptor expressed in C6 cell membrane for 1 hr by liquid scintillation counting analysis; assay type: cell membranes
Mus musculus [11] = assay: Antinociceptive activity in C57BL/6 mouse assessed as tail withdrawal latency upto 10 mg/kg, ip measured after 30 mins by warm water tail withdrawal assay; assay type: functional, organism-based
Mus musculus [12] = assay: Antinociceptive activity in C57BL/6 mouse assessed as time duration of action at 10 mg/kg, ip measured after 30 mins by warm water tail withdrawal assay; assay type: functional
Procedure, shortened: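 Male C57BL/6 mice given a single 10 mg/kg ip dose. Tail withdrawal from 50 °C water, 20 s cutoff, measured at varying times after dosing to follow duration of action. n=6.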

Mus musculus [13] = assay: Antinociceptive activity in ip dosed C57BL/6 mouse assessed as tail withdrawal latency measured 30 mins after drug challenge by warm water tail withdrawal assay; assay type: functional; conditions: for ED50: C57BL/6, Tail, 0.5 h
Plasma = assay: Stability in C57BL/6 mouse plasma after 30 mins; assay type: ADME, cell-free; conditions: 0.5 h
Mus musculus [14] = assay: Antinociceptive activity in ip dosed C57BL/6 mouse assessed as tail withdrawal latency pretreated with 1 mg/kg naltrexone for 30 mins measured 30 mins after drug challenge by warm water tail withdrawal assay; assay type: functional; conditions: C57BL/6, Tail
Procedure, shortened: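 Male C57BL/6 mice pretreated ip with 1 mg/kg naltrexone or saline 30 min before cumulative ip dosing to 3.2, 10 and 32 mg/kg. Tail withdrawal latency from 50 °C water, 20 s cutoff, read 30 min after each dose. ED50 from the dose-response.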

T1 sequence (P33533 whole entry): as the sequence (P33533 whole entry) above

Row | SMILES | Ki [1] | EC50 (Mu-type opioid receptor [2]; c6) | EC50 ([3]; c6) | Ki [4] | Activity [5] | EC50 ([6]; read-out: EC50) | Ratio Ki (Rattus norvegicus) | Activity [7] | Activity [8] | Time (Mus musculus [9]) | EC50 (Mu-type opioid receptor [2]; read-out: EC50) | Ki (Mu-type opioid receptor [10]) | Activity (Mus musculus [11]) | Time (Mus musculus [12]) | EC50 ([6]; cho) | Activity (Mus musculus [13]) | ED50 (Mus musculus [13]) | Stability (Plasma) | ED50 (Mus musculus [14]) | EC50 ([3]; read-out: EC50)
1 | Cc1cc(O)cc(C)c1C[C@H](N)C(=O)N[C@@H]1CCCc2ccc(CC3CCCCC3)cc21 | 14 nM | Not Active | Not Active | 20 nM | 25% | 350 nM | 117 | inactive | inactive |  |  |  |  |  |  |  |  |  |  | 
2 | Cc1cc(O)cc(C)c1C[C@H](N)C(=O)N[C@@H]1CCNc2ccc(Cc3ccc4ccccc4c3)cc21 |  |  |  |  | inactive |  |  | inactive | 96% | 10 s |  |  |  |  |  |  |  |  |  | 
3 | Cc1cc(O)cc(C)c1C[C@H](N)C(=O)N[C@@H]1CCNc2ccc(CC3CCCCC3)cc21 | 3.4 nM |  | Not Active | 6.2 nM | 36% | 97 nM | 79 | inactive | 57% |  | 2.6 nM | 0.043 nM | inactive |  |  |  |  |  |  | 
4 | Cc1cc(O)cc(C)c1C[C@H](N)C(=O)N[C@@H]1CCNc2ccc(Cc3ccccc3)cc21 |  |  |  |  |  |  |  |  |  |  |  |  |  | >1 h |  |  |  |  |  | 
5 | Cc1cc(O)cc(C)c1C[C@H](N)C(=O)N[C@@H]1CCNc2ccc(CC3Cc4ccccc4C3)cc21 |  |  |  |  | 38% |  | 26 | inactive | 86% |  |  |  | inactive |  | Not Active |  |  |  |  | 
6 | Cc1cc(O)cc(C)c1C[C@H](N)C(=O)N[C@@H]1CCCc2ccc(Cc3ccc4ccccc4c3)cc21 | 12 nM |  | Not Active | 92 nM |  |  |  |  | 72% |  | 4.4 nM | 0.06 nM | inactive |  | Not Active |  |  |  |  | 
7 | CC(=O)N1CC[C@@H](NC(=O)[C@@H](N)Cc2c(C)cc(O)cc2C)c2cc(Cc3ccc4ccccc4c3)ccc21 | 0.23 nM |  | Not Active | 48 nM | inactive |  | 6 | inactive | 87% |  | 0.93 nM | 0.04 nM |  | >3 h | Not Active | Dose-dependent effect | 4.72 mg/kg | Stable | 15.1 mg/kg | 
8 | Cc1cc(O)cc(C)c1C[C@H](N)C(=O)N[C@@H]1CCNc2ccc(CC3CCc4ccccc43)cc21 (mixture of isomers) | 6.8 nM |  | Not Active | 19 nM | 52% | 180 nM |  |  | 16% |  | 9 nM | 0.05 nM |  |  |  |  |  |  |  | 
9 | CC(=O)N1CC[C@@H](NC(=O)[C@@H](N)Cc2c(C)cc(O)cc2C)c2cc(CC3CCc4ccccc43)ccc21 (mixture of isomers) | 0.84 nM |  | Not Active | 15 nM | 26% |  |  |  | 39% |  | 15 nM | 0.03 nM |  |  |  |  |  |  |  | 
10 | CC(=O)N1CC[C@@H](NC(=O)[C@@H](N)Cc2c(C)cc(O)cc2C)c2cc(CC3Cc4ccccc4C3)ccc21 | 0.44 nM |  | Not Active | 12 nM | 60% | 610 nM | 9 | inactive | 84% | 11 s | 0.56 nM | 0.05 nM |  |  |  |  |  |  |  | 
11 | CC(=O)N1CC[C@@H](NC(=O)[C@@H](N)Cc2c(C)cc(O)cc2C)c2cc(CC3CCCCC3)ccc21 | 0.32 nM |  |  | 8.4 nM | 33% | 240 nM | 11 | 26% | 70% |  | 0.61 nM | 0.03 nM | inactive |  |  |  |  |  |  | 14 nM
12 | Cc1cc(O)cc(C)c1C[C@H](N)C(=O)N[C@@H]1CCCc2ccc(Cc3ccccc3)cc21 | 4 nM |  | Not Active | 19 nM |  |  |  |  | 64% | 14 s | 2.9 nM | 0.045 nM |  |  | Not Active |  |  |  |  | 
13 | Cc1cc(O)cc(C)c1C[C@H](N)C(=O)N[C@@H]1CCNc2ccc(Cc3cccc4ccccc34)cc21 |  |  |  |  |  |  |  | 15% | 93% |  |  |  |  |  |  |  |  |  |  | 
14 | CN1CC[C@]23c4c5ccc(O)c4O[C@H]2[C@@H](O)C=C[C@H]3[C@H]1C5 [MORPHINE] |  |  |  |  |  |  |  |  |  |  |  |  |  |  |  |  | 4.73 mg/kg |  |  | 
15 | Cc1cc(O)cc(C)c1C[C@H](N)C(=O)N[C@@H]1CCCc2ccc(Cc3cccc4ccccc34)cc21 | 5 nM |  | Not Active | 63 nM | inactive |  | 13 | inactive | 58% |  | 14 nM | 0.39 nM | inactive |  | Not Active |  |  |  |  | 
16 | CC(=O)N1CC[C@@H](NC(=O)[C@@H](N)Cc2c(C)cc(O)cc2C)c2cc(Cc3ccccc3)ccc21 | 1.8 nM |  |  | 87 nM | 29% | > 1300 nM | 14 | 26% | 76% |  | 6 nM | 0.13 nM | inactive |  |  |  |  |  |  | 68 nM
17 | CC(=O)N1CC[C@@H](NC(=O)[C@@H](N)Cc2c(C)cc(O)cc2C)c2cc(Cc3cccc4ccccc34)ccc21 | 1.3 nM |  | Not Active | 4.3 nM | inactive |  | 22 | inactive | 70% |  | 0.48 nM | 0.06 nM | inactive |  | Not Active |  |  | Stable |  | 

Reference: ChEMBL document CHEMBL3632584, “Further Optimization and Evaluation of Bioavailable, Mixed-Efficacy μ-Opioid Receptor (MOR) Agonists/δ-Opioid Receptor (DOR) Antagonists: Balancing MOR and DOR Affinities” (J Med Chem, 2015)
